Data set [1] in a line: Half-life of the conjugate when treated with 10% foetal bovine serum for enzymatic stability. Format: ADME, Bos taurus. The conditions noted are these: cattle. The essentials: (§1)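 Conjugates at 20 μM in 10% FBS RPMI 1640 medium or 25% mouse serum (Hepes-stabilised, diluted in PBS, pH 7.1–7.4), incubated at 37 °C. Sampled to 168 h (FBS) or 48 h (serum); proteins precipitated with 10% DCA, PNA 6mer internal standard added. Analysed by C3 RP-HPLC at 60 °C; t1/2 from normalised full-length peak area versus time.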

Data set [2] deals with BCL1. The data set is described as follows: Inhibitory concentration against BCL1 cell proliferation in WST-1 assay. Format: functional, Mus musculus. The gist of the method:
(§2)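 BCL1 cells, 2000 per well, grown in DMEM with 10% FBS at 37 °C and 5% CO2. Exposed to conjugate for 3 days, then viable cells read by WST-1 absorbance at 450 nm. Value is the concentration at which absorbance fell below 50% of untreated control; triplicates.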

For data set [3], the system named is CD40 mRNA. The data set is described as follows: […] CD40 expression in BCL1 cells treated with 3 uM peptide nucleic acid (PNA)conjugate; n=3. Format: functional, cell-based. Conditions: Mus musculus. The essentials: (§3)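 Mouse BCL1 cells in DMEM with 10% FBS, given conjugate at 1, 3 or 10 μM by free uptake (no transfection agent) for 3 days. Cells trypsinised and stained 1 h with FITC anti-CD40 (HM40-3) or isotype control, then surface CD40 read by flow cytometry. Results are % untreated control, mean ± SD, n = 3.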

For data set [4], the system named is CD40 mRNA. The data set is described as follows: […] CD40 expression in BCL1 cells treated with 10 uM peptide nucleic acid (PNA)conjugate; n=3. Conditions: Mus musculus. Format: functional, cell-based. The essentials:
as §3

Data set [5] relates to CD40 mRNA. In words: […] CD40 expression in BCL1 cells treated with 1 uM peptide nucleic acid (PNA)conjugate; n=3. Format: functional, cell-based. The conditions noted are these: Mus musculus. The gist of the method:
as §3

Data set [6] is described as follows: Half-life of the conjugate when treated with 25% murine serum for enzymatic stability; No data available. Format: ADME. The conditions noted are these: mouse. The essentials:
as §1

For data set [7], the system named is BCL1. The data set is described as follows: Inhibitory concentration against BCL1 cell proliferation in WST-1 assay; Range 10-20. Format: functional, Mus musculus. The gist of the method: as §2
Data set [8] in a line: Half-life of the conjugate when treated with 25% murine serum for enzymatic stability; Range 2-3 h. Format: ADME. Conditions: mouse. The essentials:
as §1

Non-standard residues stand in square brackets, D forms with d. Residues, ends and D or L forms follow the SMILES beside them. Lys(Me2) = CN(C)CCCC[C@H](N)C(=O)O; hLys = NCCCCC[C@H](N)C(=O)O; Nlys = NCCCCNCC(=O)O

`CN(C)CCCC[C@H](NC(=O)[C@H](CCCCN)NC(=O)[C@H](CCCCN(C)C)NC(=O)[C@H](CCCCN)NC(=O)[C@H](CCCCN(C)C)NC(=O)[C@H](CCCCN)NC(=O)[C@H](CCCCN(C)C)NC(=O)[C@@H](N)CCCCN)C(=O)N[C@H](C=O)CCCCN` (H-K[Lys(Me2)]K[Lys(Me2)]K[Lys(Me2)]K[Lys(Me2)]K-aldehyde) yielded a half-life in data set [1] of more than 168 h. In addition, the “IC50 for cell proliferation” value in the data set on BCL1 [2] was 20 µM. Besides, the UTC in the data set on CD40 mRNA [3] was 89%; in the data set on CD40 mRNA [4] it was 53%; in the data set on CD40 mRNA [5], 96%. In addition, the T1/2 result in data set [6] is on record as “No data available”.

`NCCCC[C@H](NC(=O)CN(CCCCN)C(=O)[C@H](CCCCN)NC(=O)CN(CCCCN)C(=O)[C@H](CCCCN)NC(=O)CN(CCCCN)C(=O)[C@H](CCCCN)NC(=O)CN(CCCCN)C(=O)[C@@H](N)CCCCN)C(=O)O` (H-K[Nlys]K[Nlys]K[Nlys]K[Nlys]K-OH): the half-life in data set [1] is more than 168 h. Moreover, the IC50 in the data set with BCL1 [7] turned out to be 20 µM. The UTC amounted to 96% in the data set with CD40 mRNA [3], 70% with CD40 mRNA [4] and 111% in the data set with CD40 mRNA [5]. For the same compound, the T1/2 entry in data set [6] was “No data available”.

As for `NCCCCC[C@H](NC(=O)[C@H](CCCCN)NC(=O)[C@H](CCCCCN)NC(=O)[C@H](CCCCN)NC(=O)[C@H](CCCCCN)NC(=O)[C@H](CCCCN)NC(=O)[C@H](CCCCCN)NC(=O)[C@@H](N)CCCCN)C(=O)N[C@H](C=O)CCCCN` (H-K[hLys]K[hLys]K[hLys]K[hLys]K-aldehyde), the half-life in data set [1] is more than 168 h. The “IC50 for cell proliferation” value in the data set on BCL1 [2] was more than 20 µM. Besides, the UTC in the data set on CD40 mRNA [3] came out at 61%; with CD40 mRNA [4], 32%; in the data set on CD40 mRNA [5], 81%. In data set [6], the T1/2 result is given as “No data available”.

For `N=C(N)NCCC[C@H](NC(=O)[C@H](CCCNC(=N)N)NC(=O)[C@H](CCCNC(=N)N)NC(=O)[C@H](CCCNC(=N)N)NC(=O)[C@H](CCCNC(=N)N)NC(=O)[C@H](CCCNC(=N)N)NC(=O)[C@H](CCCNC(=N)N)NC(=O)[C@@H](N)CCCNC(=N)N)C(=O)N[C@H](C=O)CCCCN` (H-RRRRRRRRK-aldehyde), the half-life was 20 h in data set [1] and 3 h in data set [8]. For the same compound, the “IC50 for cell proliferation” value in the data set on BCL1 [2] is more than 20 µM. In addition, the UTC amounted to 81% with CD40 mRNA [3], 60% in the data set with CD40 mRNA [4] and 102% with CD40 mRNA [5].

Compound `CN(C)CCCC[C@H](NC(=O)[C@H](CCCCN(C)C)NC(=O)[C@H](CCCCN)NC(=O)[C@H](CCCCN(C)C)NC(=O)[C@H](CCCCN(C)C)NC(=O)[C@H](CCCCN)NC(=O)[C@H](CCCCN(C)C)NC(=O)[C@@H](N)CCCCN(C)C)C(=O)N[C@H](C=O)CCCCN` (H-[Lys(Me2)][Lys(Me2)]K[Lys(Me2)][Lys(Me2)]K[Lys(Me2)][Lys(Me2)]K-aldehyde) came in with a half-life in data set [1] of more than 168 h. The “IC50 for cell proliferation” value in the data set on BCL1 [2] is more than 20 µM. The UTC with CD40 mRNA [3] came to 89%; in the data set on CD40 mRNA [4], 63%; in the data set on CD40 mRNA [5], 91%. In addition, the T1/2 result in data set [6] is “No data available”.

The values above are taken from ChEMBL document CHEMBL1141128, “Structure-activity relationship study on a simple cationic peptide motif for cellular delivery of antisense peptide nucleic acid” (J Med Chem, 2005).
